Assay results taken from ChEMBL document CHEMBL1955785, “SAR and biological evaluation of 3-azabicyclo[3.1.0]hexane derivatives as μ opioid ligands” (Bioorg Med Chem Lett, 2012).

Tests used:
Mu-type opioid receptor [1] = molecular target: T1, Mu-type opioid receptor (Homo sapiens, UniProt P35372); assay: Antagonist activity at human mu opioid receptor by GTP-gamma S binding assay
[2] = Displacement of [3H]DAMGO from mu opioid receptor in dog brain after 90 mins by scintillation counting; design: species or system Canis lupus familiaris
Mu-type opioid receptor [3] = molecular target: T1, Mu-type opioid receptor; assay: Displacement of [3H]DAMGO from human mu opioid receptor
Summary of the method: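 Human μ receptor filter-binding assay using [3H]DAMGO as the radioligand; Ki derived from displacement.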

[4] = Displacement of [3H]U-69,593 from kappa opioid receptor in dog brain after 90 mins by scintillation counting; design: species or system Canis lupus familiaris
[5] = Displacement of [3H]DPDPE from delta opioid receptor in dog brain after 90 mins by scintillation counting; design: species or system Canis lupus familiaris
[6] = molecular target: Mu-type opioid receptor (Cavia porcellus) (UniProt P97266); assay: Antagonist activity at mu opioid receptor in guinea pig longitudinal muscle myenteric plexus assessed as inhibition of DAMGO-induced twitch tension at 1 uM after 10 mins; type: functional
Summary of the method: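 Isolated guinea-pig myenteric plexus-longitudinal muscle was stimulated electrically at 0.1 Hz with a 1 ms pulse width at supramaximal voltage, then washed and rested for 20 min. Kappa antagonist nor-binaltorphimine (1 µM, 10 min) and captopril (1 µM) were added. Test compound was added once twitches plateaued, and 10 min later a cumulative DAMGO dose response was built (3 min contact, 1 min recording per concentration).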

T1 sequence (P35372 whole entry): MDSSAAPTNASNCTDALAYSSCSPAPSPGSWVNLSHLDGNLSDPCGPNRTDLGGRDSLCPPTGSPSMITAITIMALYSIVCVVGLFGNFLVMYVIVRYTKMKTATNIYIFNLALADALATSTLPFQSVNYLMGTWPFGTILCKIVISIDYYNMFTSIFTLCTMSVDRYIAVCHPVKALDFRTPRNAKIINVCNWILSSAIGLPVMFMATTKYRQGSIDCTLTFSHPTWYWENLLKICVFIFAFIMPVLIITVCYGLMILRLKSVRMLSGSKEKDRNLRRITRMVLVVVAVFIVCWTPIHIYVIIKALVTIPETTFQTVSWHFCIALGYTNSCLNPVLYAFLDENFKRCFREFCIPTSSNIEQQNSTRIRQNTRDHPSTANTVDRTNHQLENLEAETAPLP
Sequence of Mu-type opioid receptor (Cavia porcellus) (P97266 whole entry): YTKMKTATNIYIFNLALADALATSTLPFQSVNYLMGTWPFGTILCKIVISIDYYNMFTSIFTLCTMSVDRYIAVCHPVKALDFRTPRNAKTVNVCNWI

Ki (Mu-type opioid receptor [3]) [nM] | Structure (SMILES) | Ki (Mu-type opioid receptor [1]) [nM] | Ki [2] [nM] | Ki [4] [nM] | Ki [5] [nM] | inhibition [6] [%]
0.1 | CC[C@]1(c2cccc(NS(C)(=O)=O)c2)[C@@H]2CN(CC3Cc4ccccc4C3O)C[C@@H]21 (stereo not given in full) | 0.08 | 0.07 | 4.5 | 19 | –
– | CCCCCCN1C[C@@H]2[C@H](C1)[C@@]2(C)c1cccc(NS(=O)(=O)C(C)C)c1 | – | 14 | 791 | 1580 | 18
– | CCCCCCN1C[C@@H]2[C@H](C1)[C@@]2(CCC)c1cccc(NS(C)(=O)=O)c1 | – | 10 | 328 | 66 | < 10
– | CC[C@]1(c2cccc(NS(C)(=O)=O)c2)[C@@H]2CN(CC3Cc4ccccc4C3)C[C@@H]21 | – | 0.2 | 22 | 29 | –
6.6 | CC[C@]1(c2cccc(NS(C)(=O)=O)c2)[C@@H]2CN(CC(O)Cc3ccccc3)C[C@@H]21 (stereo not given in full) | 2.5 | 2.6 | 70 | 595 | –
– | CCS(=O)(=O)Nc1cccc([C@@]2(C)[C@@H]3CN(CCCc4ccccc4)C[C@@H]32)c1 | – | 37 | 219 | 2900 | –
– | C[C@]1(c2cccc(NS(C)(=O)=O)c2)[C@@H]2CN(CCCc3ccccc3)C[C@@H]21 | 3.5 | 4.1 | 94 | 183 | < 10
– | CCCCCCN1C[C@@H]2[C@H](C1)[C@@]2(C)c1cccc(NS(=O)(=O)CCC)c1 | – | 104 | 1330 | > 10000 | –
– | CCCCCCN1C[C@@H]2[C@H](C1)[C@@]2(CC)c1cccc(NS(C)(=O)=O)c1 | – | 50 | 1340 | > 10000 | –
– | CCCCCCN1C[C@@H]2[C@H](C1)[C@@]2(C)c1cccc(NS(C)(=O)=O)c1 | – | 14 | 270 | 869 | < 10
– | CCCCCCN1C[C@@H]2[C@H](C1)[C@]2(c1cccc(NS(C)(=O)=O)c1)C(C)C | – | 3 | 48 | 308 | 32
– | CC[C@]1(c2cccc(NS(C)(=O)=O)c2)[C@@H]2CN(CCCc3ccccc3)C[C@@H]21 | – | 1.5 | 67 | 79 | < 10
– | CCCCCCN1C[C@@H]2[C@H](C1)[C@@]2(C)c1cccc(NS(=O)(=O)c2cccnc2)c1 | – | 71 | 1530 | > 10000 | –
– | CCCCCCN1C[C@@H]2[C@H](C1)[C@@]2(C)c1cccc(NS(=O)(=O)CCOC)c1 | – | 10 | 172 | 464 | > 10

Structure (SMILES) | Ki (Mu-type opioid receptor [3]) [nM] | Ki (Mu-type opioid receptor [1]) [nM] | Ki [2] [nM] | Ki [4] [nM] | Ki [5] [nM] | inhibition [6] [%]
C[C@]1(c2cccc(NS(C)(=O)=O)c2)[C@@H]2CN(CC3Cc4ccccc4C3)C[C@@H]21 | 0.81 | 0.3 | 0.55 | 51 | 384 | < 10
